High-throughput results deposited in PubChem by several laboratories.
BB579 growth dn – yeast BB579 growth reduction in restrictive medium | AID 804 | S. cerevisiae BB579 growth, OD615, 48 h | actives 0.51% (n = 140,000) | inhibition, % at 10 µM;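 active = inhibition above a set limit, 3 SD over the mean compound inhibition, cut at about 44% in these data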
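System: Saccharomyces cerevisiae DeaD strain BB579, replicative lifespan model yeast. Buffer or medium: restrictive glucose-based CSMM-D medium. Doses: one dose, 10 µM compound with 0.25% DMSO. Timing: 4 h preincubation and 48 h exposure at 30 °C. Detection: turbidity as optical density at 615 nm. Benchmarks: amphotericin B 10 µg/mL, positive.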
TNAP inh hi DEA – blocks human TNAP under high phosphate acceptor concentration | purified TNAP, CDP-star luminescence, 1 M DEA | inhibition, % at 20 µM | actives 0.03% (n = 200,000);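 active = over 50% inhibition of tissue-nonspecific alkaline phosphatase at 20 µM in the single-dose screen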;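 also: plate controls were DMSO wells for no effect and EDTA-quenched wells as full inhibition for full effect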
Target sequence (P05186 whole entry, looked up): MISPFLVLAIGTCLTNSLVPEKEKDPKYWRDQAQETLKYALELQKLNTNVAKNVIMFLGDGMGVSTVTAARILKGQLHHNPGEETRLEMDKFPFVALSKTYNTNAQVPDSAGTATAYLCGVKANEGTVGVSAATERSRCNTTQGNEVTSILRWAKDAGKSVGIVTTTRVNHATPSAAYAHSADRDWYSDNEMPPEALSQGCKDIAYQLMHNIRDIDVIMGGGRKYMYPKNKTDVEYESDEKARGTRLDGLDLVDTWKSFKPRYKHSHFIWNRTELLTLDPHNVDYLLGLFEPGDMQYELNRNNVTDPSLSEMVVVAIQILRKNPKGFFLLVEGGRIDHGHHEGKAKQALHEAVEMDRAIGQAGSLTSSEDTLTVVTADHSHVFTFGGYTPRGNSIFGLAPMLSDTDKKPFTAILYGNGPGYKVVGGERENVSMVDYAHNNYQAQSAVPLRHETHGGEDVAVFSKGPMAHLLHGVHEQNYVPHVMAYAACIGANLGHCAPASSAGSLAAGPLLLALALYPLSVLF
TNAP inh no acc – inhibitors of human TNAP without phosphate acceptor | AID 1012 | purified TNAP, CDP-star luminescence, 30 min | inhibition, % at 20 µM | P05186 | actives 0.26% (n = 200,000);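 active = tissue-nonspecific alkaline phosphatase inhibition above about 50% at 20 µM in the single-dose screen, limit read from the data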;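 also: 0% = DMSO negative control and 100% = EDTA positive control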
Yeast lifespan up – extends the lifespan of yeast; S. cerevisiae growth with nicotinamide, OD615; deaD strain in restrictive glucose medium; inhibition of the nicotinamide effect, % at 10 µM; actives 0.68% (n = 130,000);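 active = inhibition above a set limit, placed 3 SD over the median of all compounds, cut at about 26% in these data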;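 also: 0% = nicotinamide-treated wells and 100% = cells grown without nicotinamide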
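Assay system: DeaD-strain S. cerevisiae. Medium: CSMM-D glucose medium, restrictive. Reagent: nicotinamide, 1.5 mM, co-present with compound. Compound: 10 µM single point, 0.25% DMSO. Schedule: culture preincubation 4 h, compound exposure 48 h, both 30 °C. Detection: absorbance at 615 nm.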
TNAP act hi DEA – activators of human TNAP at high phosphate acceptor concentration. P05186. purified TNAP, CDP-star luminescence, 1 M DEA, 30 min; hits give high values; 0 = EDTA background, 1 = DMSO-only activity. activation factor at 20 µM. 200,000 tested, under 10 active. AID 1136;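 active = activation factor at least 2 at 20 µM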
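Dosing: 20 µM single point. System: human TNAP. Amount: TNAP 1/800 final. Incubation: 30 min, room temperature. Read-out: TNAP activation factor scaled between EDTA and DMSO control wells. Signal: luminescence from CDP-star hydrolysis. Medium: 1 M DEA, pH 9.8, Mg2+, Zn2+. Control set: EDTA negative control, DMSO positive control.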
RAM inhibit – yeast RAM network inhibition. S. cerevisiae dse1pr::URA3 reporter, 5-FOA growth OD615, 2 d; analog-sensitive cbk1-as2 kinase mutant strain. inhibition, % at 50 µM. actives 1.8% (n = 190,000);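 active = inhibition above a set limit, 3 SD over mean compound inhibition, cut at about 8.4% in these data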;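 also: 0% = DMSO-only wells with no growth and 100% = 10 µM 1-NA-PP1 full growth; inhibition rescues growth on 5-FOA so higher OD means more RAM inhibition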
An asterisk follows results filed as active; nt = no result given. Shown are actives, neighbours in structure and some others; about 2.8% of the full set was active somewhere.

SMILES | BB579 growth dn | TNAP inh hi DEA | TNAP inh no acc | Yeast lifespan up | TNAP act hi DEA | RAM inhibit
COc1cccc(C(=O)CN(C(=O)c2ccc(Cl)c(Cl)c2)N2C(=O)C3CCCCC3C2=O)c1 (stereo unspecified) | -33 | -3 | 1 | -4 | 1 | 4
CC(=O)NC(Cc1ccccc1)C(=O)OCC(=O)c1ccc(Cl)cc1 (stereo unspecified) | -52 | -8 | -8 | 3 | 1.1 | 0
COc1ccc(/C=N/NC(=O)c2csc(-n3nc(C)cc3C(F)(F)F)n2)cc1 | -45 | 2 | -4 | 142* | 1 | -1
O=C(CN1C(=O)/C(=C\C=C\c2ccccc2)SC1=S)Nc1ccc(F)cc1 | -28 | 10 | 14 | 5 | 0.9 | 9.7*
O=C1C2CC=CCC2C(=O)N1c1ccc(NCCc2ccccc2)c([N+](=O)[O-])c1 (stereo unspecified) | -20 | 12 | 0 | 4 | 0.9 | 3
COc1ccccc1/C=N/N1C(=O)C(CC(=O)Nc2ccc([N+](=O)[O-])cc2OC)SC1=Nc1cccc(C)c1C (stereo unspecified) | nt | -3 | -2 | nt | 1 | 11*
O=C(c1ccc(Cl)cc1)c1cnc(-c2ccccc2)s1 | -22 | -4 | -12 | -14 | 1 | 2
COCCNC(=O)c1cc(-c2ccccc2OC)on1 | -54 | -7 | -15 | -12 | 1.1 | -1
COc1ccccc1N1CCN(C(=O)c2ccc(CSc3ccccc3)cc2)CC1 | -30 | -2 | -10 | 7 | 1 | 9.8*
Cc1nn(-c2c(Cl)cc(Cl)cc2Cl)c(=O)c2ccccc12 | -6 | 0 | -6 | 49* | 1 | 1
CCOC(=O)c1cc(CC)sc1NC(=O)C(c1ccccc1)c1ccccc1 | -63 | -4 | -9 | -8 | 1 | 9.3*
COc1ccc(OCc2nnc(SCC(N)=O)n2-c2ccccc2OC)cc1 | 0 | -5 | -14 | -8 | 1.1 | 0
COc1ccc(C(=O)Nc2ccc(SC(F)F)cc2)cc1 | -31 | -1 | -3 | 4 | 1 | 3
Cc1ccc(-n2ncc3c(=O)n(CC(=O)N4CCCc5ccccc54)cnc32)cc1C | -3 | -2 | -7 | nt | 1 | 2
COCCNC(=O)/C(C#N)=C/c1ccc(-c2ccc(S(=O)(=O)N3CCOCC3)cc2)o1 | -6 | -4 | -6 | 11 | 1 | 3
Nc1c(-c2ccccc2)n[nH]c1-c1ccccc1 | -38 | -2 | 89* | -26 | 1 | 2
CSc1nc(SCC(=O)NCc2ccco2)c2c3c(sc2n1)COC(C)(C)C3 | -74 | -5 | -8 | -9 | 1 | 2
Cc1ccc(CNC(=O)c2ccc(-n3cccc3)cc2)cc1 | nt | -2 | -14 | nt | 1 | 3
COC(=O)C1CSC(c2ccc(Cl)cc2)N1C(=O)c1ccccc1 (stereo unspecified) | nt | -5 | -5 | nt | 1 | 1
CCCn1c(N)c(CC)c(=O)[nH]c1=O | nt | -6 | -11 | nt | 1.1 | 0
O=c1c2ccccc2nc(-c2ccccc2Cl)n1O | nt | -2 | -11 | nt | 1 | -1
CC(=O)Oc1oc(-c2ccccc2)nc1C=Nc1ccccc1 | -16 | -4 | 4 | 46* | 1 | -1
COc1ccc(CN(Cc2cc3cc(C)ccc3[nH]c2=O)C(=O)N(C)C)cc1 | -45 | -4 | -2 | -19 | 1 | 5
CC(C)C(=O)Nc1ncc(Cc2cccc(Cl)c2)s1 | nt | -8 | -15 | nt | 1.1 | 0
CCN(CC)c1ccc(N2C(=O)CSC2=S)cc1 | nt | 10 | 57* | nt | 0.9 | 0
COc1ccccc1C(=O)/C=C/c1ccc(N2CCCCC2)c([N+](=O)[O-])c1 | -33 | 11 | 4 | 3 | 0.9 | 9.7*
O=C1c2ccccc2NC(c2cnc3ccccc3n2)N1O (stereo unspecified) | -43 | -7 | 4 | 57* | 1.1 | -1
COc1ccccc1/C(C)=N/NC(=S)NCc1ccccc1 | nt | -4 | -77 | nt | 1 | -1
Cc1ccc(C(=O)Oc2cccc(NC(=O)c3ccccc3)c2)cc1C | -20 | 0 | -21 | 3 | 1 | 10*
